In brackets after ≈: the same amount, converted by molar mass.
Legend:
Pseudomonas fluorescens = test: Antibacterial activity against Pseudomonas fluorescens after 24 hrs by MTT assay; format: functional
Method in brief: (§1)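 MIC by MTT colorimetry in Mueller-Hinton medium. Inoculum was about 10⁵ cfu/mL, added to serial dilutions made from DMSO solutions, then incubated at 37 °C for 24 h. MTT in PBS (0.01 mol/L, pH 7.4; 2 mg/mL) was added to each well. Dye was extracted with isopropanol containing 5% 1 mol/L HCl for 12 h at room temperature, and OD was read at 550 nm.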

Bacillus subtilis = test: Antibacterial activity against Bacillus subtilis after 24 hrs by MTT assay; format: functional; method in brief: as §1
Staphylococcus aureus = test: Antibacterial activity against Staphylococcus aureus after 24 hrs by MTT assay; format: functional; method in brief: as §1
Escherichia coli = test: Antibacterial activity against Escherichia coli ATCC 35218 after 24 hrs by MTT assay; format: functional; settings: ATCC 35218, 24 h; method in brief: as §1
[1] = Toxicity in erythrocytes assessed as hemolytic activity; format: cell-based; settings: erythrocyte
[2] = molecular target: T1, 3-oxoacyl-[acyl-carrier-protein] synthase 3 (Escherichia coli, UniProt C3TDZ2); test: Inhibition of Escherichia coli FabH expressed in Escherichia coli DH10B cells assessed as incorporation of 3H signal in the product after 25 mins by liquid scintillation
T1 sequence (C3TDZ2 whole entry): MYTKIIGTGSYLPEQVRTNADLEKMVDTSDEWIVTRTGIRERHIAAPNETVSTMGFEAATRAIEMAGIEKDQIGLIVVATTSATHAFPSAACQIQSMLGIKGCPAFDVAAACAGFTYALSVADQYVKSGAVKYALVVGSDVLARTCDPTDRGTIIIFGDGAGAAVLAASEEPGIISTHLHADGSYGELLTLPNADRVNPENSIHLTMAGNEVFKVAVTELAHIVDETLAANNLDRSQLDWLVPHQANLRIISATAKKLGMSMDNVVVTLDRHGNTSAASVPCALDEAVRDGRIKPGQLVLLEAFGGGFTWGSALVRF
Method in brief: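 Native E. coli FabH was expressed from pET30 in DH10B and purified by Q-Sepharose, MonoQ and hydroxyapatite chromatography at 4 °C. Reaction used 20 mM Na₂HPO₄ pH 7.0, 0.5 mM DTT, holo-ACP and 1 nM FabH. It was stopped with ice-cold 50% TCA (5 min on ice) and the protein pelleted. ³H incorporation was read by liquid scintillation. Inhibitors came from DMSO stock, with final DMSO ≤2%.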

Row | MIC (Pseudomonas fluorescens) [µg/mL] | MIC (Bacillus subtilis) [µg/mL] | MIC (Staphylococcus aureus) [µg/mL] | MIC (Escherichia coli) [µg/mL] | IC50 [2] [µM] | SMILES | LC30 [1] [µg/mL]
1 | 12.5 (≈ 40 µM) | 25 (≈ 80 µM) | 6.25 (≈ 20 µM) | 6.25 (≈ 20 µM) | – | Oc1ccc(Br)cc1CNc1ccc(Cl)cc1 | –
2 | 12.5 (≈ 25.3 µM) | 50 (≈ 101 µM) | 25 (≈ 50.6 µM) | 50 (≈ 101 µM) | – | O=C(Nc1ccccc1)N(Cc1cc(Br)cc(Br)c1O)c1ccccc1F | –
3 | 50 (≈ 117 µM) | 50 (≈ 117 µM) | 12.5 (≈ 29.3 µM) | 25 (≈ 58.5 µM) | – | COc1ccc(N(Cc2cc(Br)ccc2O)C(=O)Nc2ccccc2)cc1 | –
4 | 25 (≈ 80 µM) | 50 (≈ 160 µM) | 6.25 (≈ 20 µM) | 12.5 (≈ 40 µM) | – | Oc1ccc(Br)cc1CNc1ccccc1Cl | –
5 | 50 (≈ 133 µM) | 50 (≈ 133 µM) | 25 (≈ 66.7 µM) | 50 (≈ 133 µM) | – | Oc1c(Br)cc(Br)cc1CNc1ccccc1F | –
6 | 50 (≈ 115 µM) | 50 (≈ 115 µM) | 50 (≈ 115 µM) | 12.5 (≈ 28.7 µM) | – | Oc1c(Br)cc(Br)cc1CNc1ccccc1Br | –
7 | 6.25 (≈ 11.3 µM) | 50 (≈ 90.1 µM) | 50 (≈ 90.1 µM) | 50 (≈ 90.1 µM) | – | O=C(Nc1ccccc1)N(Cc1cc(Br)cc(Br)c1O)c1ccccc1Br | –
8 | 50 (≈ 135 µM) | 50 (≈ 135 µM) | 50 (≈ 135 µM) | 50 (≈ 135 µM) | – | Cc1ccc(NCc2cc(Br)cc(Br)c2O)cc1 | –
9 | 12.5 (≈ 26.3 µM) | 12.5 (≈ 26.3 µM) | 12.5 (≈ 26.3 µM) | 6.25 (≈ 13.1 µM) | 41 | O=C(Nc1ccccc1)N(Cc1cc(Br)ccc1O)c1ccc(Br)cc1 | > 10000
10 | 25 (≈ 49.4 µM) | 50 (≈ 98.8 µM) | 50 (≈ 98.8 µM) | 12.5 (≈ 24.7 µM) | – | COc1ccc(N(Cc2cc(Br)cc(Br)c2O)C(=O)Nc2ccccc2)cc1 | –
11 | 6.25 (≈ 21.1 µM) | 50 (≈ 169 µM) | 25 (≈ 84.4 µM) | 25 (≈ 84.4 µM) | – | Oc1ccc(Br)cc1CNc1ccccc1F | –
12 | 50 (≈ 128 µM) | 6.25 (≈ 16 µM) | 25 (≈ 63.9 µM) | 25 (≈ 63.9 µM) | – | Oc1c(Br)cc(Br)cc1CNc1ccccc1Cl | –
13 | 25 (≈ 52.5 µM) | 6.25 (≈ 13.1 µM) | 25 (≈ 52.5 µM) | 12.5 (≈ 26.3 µM) | 56.4 | O=C(Nc1ccccc1)N(Cc1cc(Br)ccc1O)c1ccccc1Br | > 10000
14 | 25 (≈ 50.6 µM) | 12.5 (≈ 25.3 µM) | 12.5 (≈ 25.3 µM) | 6.25 (≈ 12.6 µM) | 71.7 | O=C(Nc1ccccc1)N(Cc1cc(Br)cc(Br)c1O)c1ccc(F)cc1 | > 10000
15 | 12.5 (≈ 24.5 µM) | 25 (≈ 49 µM) | 6.25 (≈ 12.2 µM) | 3.13 (≈ 6.13 µM) | 10.1 | O=C(Nc1ccccc1)N(Cc1cc(Br)cc(Br)c1O)c1ccc(Cl)cc1 | > 10000
16 | 25 (≈ 57.9 µM) | 6.25 (≈ 14.5 µM) | 3.13 (≈ 7.25 µM) | 6.25 (≈ 14.5 µM) | 21.8 | O=C(Nc1ccccc1)N(Cc1cc(Br)ccc1O)c1ccccc1Cl | > 10000
17 | 25 (≈ 45 µM) | 50 (≈ 90.1 µM) | 25 (≈ 45 µM) | 12.5 (≈ 22.5 µM) | – | O=C(Nc1ccccc1)N(Cc1cc(Br)cc(Br)c1O)c1ccc(Br)cc1 | –

Row | MIC (Pseudomonas fluorescens) [µg/mL] | MIC (Bacillus subtilis) [µg/mL] | MIC (Staphylococcus aureus) [µg/mL] | MIC (Escherichia coli) [µg/mL] | IC50 [2] [µM] | SMILES | LC30 [1] [µg/mL]
18 | 25 (≈ 84.4 µM) | 50 (≈ 169 µM) | 12.5 (≈ 42.2 µM) | 12.5 (≈ 42.2 µM) | – | Oc1ccc(Br)cc1CNc1ccc(F)cc1 | –
19 | 25 (≈ 70 µM) | 50 (≈ 140 µM) | 50 (≈ 140 µM) | 25 (≈ 70 µM) | – | Oc1ccc(Br)cc1CNc1ccccc1Br | –
20 | 6.25 (≈ 15.1 µM) | 6.25 (≈ 15.1 µM) | 3.13 (≈ 7.54 µM) | 1.56 (≈ 3.76 µM) | 6.6 | O=C(Nc1ccccc1)N(Cc1cc(Br)ccc1O)c1ccc(F)cc1 | > 10000
21 | 3.13 (≈ 7.25 µM) | 6.25 (≈ 14.5 µM) | 1.56 (≈ 3.61 µM) | 1.56 (≈ 3.61 µM) | 4.7 | O=C(Nc1ccccc1)N(Cc1cc(Br)ccc1O)c1ccc(Cl)cc1 | > 10000
22 | 50 (≈ 171 µM) | 50 (≈ 171 µM) | 50 (≈ 171 µM) | 50 (≈ 171 µM) | – | Cc1ccc(NCc2cc(Br)ccc2O)cc1 | –
23 | – | – | – | – | 2.1 | Nc1ccn([C@H]2CC[C@@H](COP(=O)(O)O)O2)c(=O)n1 | > 10000
24 | 50 (≈ 129 µM) | 25 (≈ 64.6 µM) | 50 (≈ 129 µM) | 50 (≈ 129 µM) | – | COc1ccc(NCc2cc(Br)cc(Br)c2O)cc1 | –
25 | 50 (≈ 162 µM) | 50 (≈ 162 µM) | 50 (≈ 162 µM) | 50 (≈ 162 µM) | – | COc1ccc(NCc2cc(Br)ccc2O)cc1 | –
26 | 12.5 (≈ 35 µM) | 25 (≈ 70 µM) | 25 (≈ 70 µM) | 25 (≈ 70 µM) | – | Oc1ccc(Br)cc1CNc1ccc(Br)cc1 | –
27 | 25 (≈ 60.2 µM) | 25 (≈ 60.2 µM) | 50 (≈ 120 µM) | 12.5 (≈ 30.1 µM) | 37.4 | O=C(Nc1ccccc1)N(Cc1cc(Br)ccc1O)c1ccccc1F | > 10000
28 | 50 (≈ 122 µM) | 12.5 (≈ 30.4 µM) | 50 (≈ 122 µM) | 50 (≈ 122 µM) | – | Cc1ccc(N(Cc2cc(Br)ccc2O)C(=O)Nc2ccccc2)cc1 | –
29 | 25 (≈ 49 µM) | 50 (≈ 97.9 µM) | 12.5 (≈ 24.5 µM) | 6.25 (≈ 12.2 µM) | 51.5 | O=C(Nc1ccccc1)N(Cc1cc(Br)cc(Br)c1O)c1ccccc1Cl | > 10000
30 | 12.5 (≈ 31.9 µM) | 12.5 (≈ 31.9 µM) | 12.5 (≈ 31.9 µM) | 25 (≈ 63.9 µM) | – | Oc1c(Br)cc(Br)cc1CNc1ccc(Cl)cc1 | –
31 | 3.13 (≈ 6.47 µM) | 1.56 (≈ 3.23 µM) | 1.56 (≈ 3.23 µM) | 3.13 (≈ 6.47 µM) | – | NC[C@H]1O[C@H](O[C@H]2[C@H](O)[C@@H](O[C@H]3O[C@H](CO)[C@@H](O)[C@H](N)[C@H]3O)[C@H](N)C[C@@H]2N)[C@H](N)[C@@H](O)[C@@H]1O [BEKANAMYCIN] | –
32 | 50 (≈ 115 µM) | 50 (≈ 115 µM) | 50 (≈ 115 µM) | 25 (≈ 57.3 µM) | – | Oc1c(Br)cc(Br)cc1CNc1ccc(Br)cc1 | –
33 | 12.5 (≈ 33.3 µM) | 50 (≈ 133 µM) | 50 (≈ 133 µM) | 50 (≈ 133 µM) | – | Oc1c(Br)cc(Br)cc1CNc1ccc(F)cc1 | –
34 | 50 (≈ 102 µM) | 50 (≈ 102 µM) | 6.25 (≈ 12.8 µM) | 50 (≈ 102 µM) | – | Cc1ccc(N(Cc2cc(Br)cc(Br)c2O)C(=O)Nc2ccccc2)cc1 | –
